Measured values published in ChEMBL document CHEMBL1139507, “Application of phosphoramidate pronucleotide technology to abacavir leads to a significant enhancement of antiviral potency” (J Med Chem, 2005).
“And” between values parts separate entries of the source, which are not always exact repeats. Identical values can stand only once.

What was measured:
[1] = Area under the plasma concentration-time curve in monkey after administration of intravenous dosage; type: ADME; conditions: cercopithecidae
Outline: (§1)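 Female cynomolgus monkeys (three, 2.0-3.2 kg) received the succinate salt at 11.5 mg/kg (17.3 µmol/kg), 2.3 mg/mL in 10% DMSO/90% saline, 5 mL/kg, iv on day 1 and orally on day 8 (1-week washout); fasted overnight to ~4 h postdose. Serial plasma to 24 h, acetonitrile deproteination, LC/MS/MS of prodrug, alaninyl-ABC-MP, ABC-MP, ABC, CBV; noncompartmental analysis.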

[2] = Total plasma clearance in monkey after administration of intravenous dosage; (n=3); type: ADME, organism-based; conditions: cercopithecidae; outline: as §1
[3] = Apparent half life value in monkey after oral dosage; type: ADME, organism-based; conditions: cercopithecidae, in vivo, read-out: T1/2 app (converted); outline: as §1
[4] = Time of maximum concentration was observed in monkey after oral dosage; type: ADME, organism-based; conditions: cercopithecidae, in vivo; outline: as §1
[5] = Terminal elimination half-life in monkey after administration of intravenous dosage; type: ADME, organism-based; conditions: cercopithecidae, in vivo; outline: as §1
[6] = Oral bioavailability in monkey after oral dosage; type: ADME, organism-based; conditions: cercopithecidae, in vivo; outline: as §1
[7] = Area under the plasma concentration-time curve in monkey after peroral dosage; type: ADME; conditions: cercopithecidae, po; outline: as §1
[8] = tested on: Human immunodeficiency virus 2; test: Ratio of CC50 to that of EC50 against human immunodeficiency virus type 2 in CEM cells; type: functional, CCRF-CEM
[9] = Terminal elimination half-life in monkey after intravenous dosage; NA = not applicable; type: ADME, organism-based; conditions: cercopithecidae, in vivo; outline: as §1
[10] = tested on: Human immunodeficiency virus 2; test: Effective concentration against human immunodeficiency virus type 2 in CEM cells; type: functional, organism-based; conditions: Human immunodeficiency virus 2, CCRF-CEM
Outline: (§2)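 HIV-1- and HIV-2-induced cytopathicity in CEM cell cultures, scored at day 4 by microscopic examination of virus-induced giant cell formation; EC50 = concentration inhibiting cytopathicity by 50%.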

[11] = tested on: Human immunodeficiency virus 1; test: Effective concentration against human immunodeficiency virus type 1 in PBL cells; type: functional, organism-based; conditions: Human immunodeficiency virus 1, PBL
[12] = tested on: Human immunodeficiency virus 1; test: Effective concentration against human immunodeficiency virus type 1 in CEM cells; type: functional, organism-based; conditions: Human immunodeficiency virus 1, CCRF-CEM; outline: as §2
HEL = test: Cytostatic concentration required to inhibit HEL cell proliferation; type: functional; conditions: Homo sapiens
Outline: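 HEL cell proliferation measured in presence of compound; CC50 = 50% cytostatic concentration inhibiting HEL cell proliferation by 50%.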

Human alphaherpesvirus 2 = test: Effective concentration against thymidine kinase competent herpes simplex virus (HSV-2) in […]
[13] = Area under the plasma concentration-time curve in monkey after intravenous dosage; type: ADME; conditions: cercopithecidae; outline: as §1
Hepatitis B virus [14] = test: Effective concentration against HBV in Hep G2.2.15 cells; type: functional, organism-based, HepG2 2.2.15; conditions: Hepatitis B virus, HepG2 2.2.15
Outline: (§3)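 Anti-HBV activity assayed in HepG2 2.2.15 human hepatoma cells, which constitutively produce HBV; EC50 = 50% effective concentration.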

[15] = tested on: Human immunodeficiency virus 2; test: Effective concentration against human immunodeficiency virus type 2 (ROD) in CEM cells; type: functional, organism-based; conditions: Human immunodeficiency virus 2, CCRF-CEM; outline: as §2
CCRF-CEM [16] = test: Cytostatic concentration required to inhibit CEM cell proliferation; type: functional; conditions: Homo sapiens
Human alphaherpesvirus 1 [17] = test: Effective concentration against thymidine kinase competent herpes simplex virus (HSV-1) in […]; type: functional, organism-based
Outline: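 Confluent HEL cell cultures inoculated with 100 CCID50 of HSV-1 (KOS), HSV-2 (G) or HSV-1 TK- (B2006, VMW-1837); after 1 h adsorption, residual virus removed and cells incubated with varying compound concentrations; cytopathicity recorded once complete in virus controls; EC50 = concentration inhibiting HSV-induced cytopathicity by 50%.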

HepG2 [18] = test: Cytostatic concentration required to inhibit Hep G2 cell proliferation; type: functional; conditions: Homo sapiens
HepG2 [19] = test: Cytostatic concentration required to inhibit Hep G2.2.15 cell proliferation; type: functional, Homo sapiens
Outline: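 Growth inhibition of HepG2 2.2.15 human hepatoma cells (constitutively HBV-producing) measured; CC50 = 50% cytostatic concentration.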

C3H/3T3 = test: Cytostatic concentration required to inhibit C3H/3T3 cell proliferation; type: functional; conditions: Mus musculus
Hepatitis B virus [20] = test: Effective concentration againstHBV in Hep G2.2.15 cells; type: functional, organism-based, HepG2 2.2.15; conditions: Hepatitis B virus, HepG2 2.2.15; outline: as §3
[21] = tested on: Moloney murine sarcoma virus; test: Effective concentration against murine moloney sarcoma virus in C3H/3T3 cells; type: functional, organism-based
Human alphaherpesvirus 1 [22] = test: Effective concentration against thymidine kinase deficient herpes simplex virus (HSV-1) in B2006 strain; conditions: Human alphaherpesvirus 1, B2006
Human alphaherpesvirus 1 [23] = test: Effective concentration against thymidine kinase deficient herpes simplex virus (HSV-1) in VMW-1837 strain; conditions: Human alphaherpesvirus 1, VMW-1837
[24] = tested on: Human immunodeficiency virus 1; test: Effective concentration against human immunodeficiency virus type 1 in MT-4 cells; type: functional, organism-based, MT4
[25] = tested on: Human immunodeficiency virus 2; test: Effective concentration against human immunodeficiency virus type 2 in MT-4 cells; type: functional, organism-based; conditions: Human immunodeficiency virus 2, MT4
MT4 = test: Cytostatic concentration required to inhibit MT-4 cell proliferation; type: functional, Homo sapiens
Hepatitis B virus [26] = test: Effective concentration against hepatitis B virus in Hep G2.2.15 cells; type: functional, organism-based; conditions: HepG2 2.2.15; outline: as §3
[27] = Terminal elimination half-life in monkey after intravenous dosage; NA=not applicable; type: ADME, organism-based; conditions: cercopithecidae, in vivo; outline: as §1
CCRF-CEM [28] = test: Intracellular concentration of metabolites (ABCMP) from 6-8 hrs in CEM cells after incubation with the compound (10 uM); type: functional, cell-based; conditions: Homo sapiens
Outline: (§4)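 CEM T4 lymphocytes seeded at (2-4) × 10⁵ cells/mL in RPMI-1640 with 10% fetal calf serum, 2 mM L-glutamine, 0.075% NaHCO₃. They were exposed 24 h to 10 µM [³H]abacavir or 1.1 µM ³H-ProTide (5 µCi/5 mL), washed twice in cold medium, and extracted with cold methanol/water 60:40. Metabolites were separated by SAX HPLC, (NH₄)H₂PO₄ pH 5.0 gradient 0.005-0.30 M, with fractions by retention time in min. Results are pmol/10⁹ cells.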

CCRF-CEM [29] = test: Intracellular concentration of metabolites (CBVMP +alaninyl-ABCMP) from 11-13 hrs in CEM cells after incubation with the compound (10 uM); type: functional, cell-based; conditions: Homo sapiens; outline: as §4
CCRF-CEM [30] = test: Intracellular concentration of metabolites (CBVDP) from 19-21 hrs in CEM cells after incubation with the compound (10 uM); type: functional, cell-based; conditions: Homo sapiens; outline: as §4
[31] = tested on: Human immunodeficiency virus 1; test: Ratio of CC50 to that of EC50 against human immunodeficiency virus type 1 in CEM cells; type: functional, CCRF-CEM
CCRF-CEM [32] = test: Intracellular concentration of metabolites (CBVTP) from 35-38 hrs in CEM cells after incubation with the compound (10 uM); type: functional, cell-based; conditions: Homo sapiens; outline: as §4
CCRF-CEM [33] = test: Intracellular concentration of metabolites (ABC + proABC + CBV) from 2-3 hrs in CEM cells after incubation with the compound (10 uM); type: functional, cell-based; conditions: Homo sapiens; outline: as §4
CCRF-CEM [34] = test: Intracellular concentration of metabolites (ABC +CBV) from 2-3 hrs in CEM cells after incubation with the compound (10 uM); type: functional, cell-based; conditions: Homo sapiens; outline: as §4
CCRF-CEM [35] = test: Intracellular concentration of metabolites (CBV-MP) from 11-13 hrs in CEM cells after incubation with the compound (10 uM); type: functional, cell-based; conditions: Homo sapiens; outline: as §4

Structure (SMILES)	half-life [3]	Tmax [4]	AUC [7]	SI [8]	T1/2 [9]	EC50 [11]	EC50 [12]	CC50 (HEL)	EC50 (Human alphaherpesvirus 2)	AUC [13]	EC50 (Hepatitis B virus [14])	EC50 [15]	CC50 (CCRF-CEM [16])	EC50 (Human alphaherpesvirus 1 [17])	CC50 (HepG2 [18])	CC50 (HepG2 [19]; Homo sapiens, HepG2)	CC50 (C3H/3T3)	EC50 [21]	EC50 (Human alphaherpesvirus 1 [22])	EC50 (Human alphaherpesvirus 1 [23])	other results
CCOC(=O)[C@H](C)NP(=O)(OC[C@@H]1C=C[C@H](n2cnc3c(NC4CC4)nc(N)nc32)C1)Oc1ccccc1 (stereo not given in full)	0.4 h	0.8 h	700 nM·h	–	–	–	–	–	–	–	–	–	–	–	–	–	–	–	–	–	AUC [1]: 2700 nM·h; clearance [2]: 6.8 L/h/kg; half-life [5]: 6.6 min; bioavailability [6]: 22%
Nc1nc2c(ncn2[C@H]2C=C[C@@H](CO)C2)c(=O)[nH]1 [CARBOVIR]	6 h	4.7 h	400 nM·h	68	Not Active	0.03 µM	2 µM	15 µM	8 µM	700 nM·h	10.5 µM	2.3 µM	160 µM	5 µM	150 µM	150 µM	> 20 µM	6 µM	50 µM	13 µM	EC50 [10]: 2.3 µM; EC50 (Hepatitis B virus [20]): 10 µM
C[C@@H](NP(=O)(O)OC[C@@H]1C=C[C@H](n2cnc3c(NC4CC4)nc(N)nc32)C1)C(=O)O	0.8 h	1.3 h	2600 nM·h	–	Not Active	–	1.2 µM	–	–	9200 nM·h	5 µM	–	8.6 µM	–	11 µM	–	–	–	–	–	EC50 ([24]; Human immunodeficiency virus 1, MT4): 6.6 µM; EC50 [25]: 3.4 µM; CC50 (MT4; Homo sapiens, MT4): 2.1 µM
Nc1nc(NC2CC2)c2ncn([C@H]3C=C[C@@H](COP(=O)(O)O)C3)c2n1	–	1.3 h	–	150	–	0.008 µM	0.07 µM	110 µM	20 µM	400 nM·h	–	0.09 µM	13 µM	20 µM	–	17 µM	> 4 µM	1.6 µM	20 µM	20 µM	EC50 (Hepatitis B virus [26]): 0.55 µM; T1/2 [27]: Not Active; Concentration (pmol/10E9 cells) (CCRF-CEM [28]): 280; Concentration (pmol/10E9 cells) (CCRF-CEM [29]): 12400; Concentration (pmol/10E9 cells) (CCRF-CEM [30]): 3490; SI [31]: 190; Concentration (pmol/10E9 cells) (CCRF-CEM [32]): 3020; Concentration (pmol/10E9 cells) (CCRF-CEM [33]): 5000
Nc1nc(NC2CC2)c2ncn([C@H]3C=C[C@@H](CO)C3)c2n1 [ABACAVIR]	2.6 h	3 h	6000 nM·h	26	Not Active	0.2 µM	1.9 µM	200 µM	900 µM	6000 nM·h	5.6 µM	3 µM	78 µM	900 µM	110 µM	–	> 20 µM	8.8 µM	900 µM	320 µM	EC50 ([24]; mt4): 5.9 µM and 2.15 µM; Concentration (pmol/E109 cells) (CCRF-CEM [34]): 762; EC50 [10]: 3 µM; Concentration (pmol/E109 cells) (CCRF-CEM [28]): 5.8; Concentration (pmol/E109 cells) (CCRF-CEM [30]): 42; SI [31]: 41; Concentration (pmol/E109 cells) (CCRF-CEM [32]): 82; Concentration (pmol/E109 cells) (CCRF-CEM [35]): 108; CC50 (HepG2 [19]): 17 µM and 110 µM; EC50 [25]: 7.3 µM; EC50 (Hepatitis B virus [20]): 5.6 µM; CC50 (MT4): 192 µM and 89 µM
COC(=O)[C@@H](C)NP(=O)(OC[C@@H]1C=C[C@H](n2cnc3c(O)nc(N)nc32)C1)Oc1ccccc1 (stereo not given in full)	–	–	–	26	–	0.2 µM	1.3 µM	160 µM	480 µM	–	–	3 µM	78 µM	480 µM	–	200 µM	> 20 µM	8.8 µM	> 800 µM	480 µM	SI [31]: 41; EC50 (Hepatitis B virus [20]): 0.51 µM
